Data: article PMC3313489 (European journal of lipid science and technology : EJLST, 2011)
Like-named read-outs stand apart in the source and are kept apart here.

Assays:
[1] = target: T1, PMPMEase (Sus scrofa, UniProt Q29550); assay: PMPMEase enzyme assay with RD-PNB substrate; format: biochemical, porcine; conditions: for decrease in PMPMEase inhibitory potency relative to AA: from IC50 values, AA as comparator
T1 sequence (Q29550 19-566): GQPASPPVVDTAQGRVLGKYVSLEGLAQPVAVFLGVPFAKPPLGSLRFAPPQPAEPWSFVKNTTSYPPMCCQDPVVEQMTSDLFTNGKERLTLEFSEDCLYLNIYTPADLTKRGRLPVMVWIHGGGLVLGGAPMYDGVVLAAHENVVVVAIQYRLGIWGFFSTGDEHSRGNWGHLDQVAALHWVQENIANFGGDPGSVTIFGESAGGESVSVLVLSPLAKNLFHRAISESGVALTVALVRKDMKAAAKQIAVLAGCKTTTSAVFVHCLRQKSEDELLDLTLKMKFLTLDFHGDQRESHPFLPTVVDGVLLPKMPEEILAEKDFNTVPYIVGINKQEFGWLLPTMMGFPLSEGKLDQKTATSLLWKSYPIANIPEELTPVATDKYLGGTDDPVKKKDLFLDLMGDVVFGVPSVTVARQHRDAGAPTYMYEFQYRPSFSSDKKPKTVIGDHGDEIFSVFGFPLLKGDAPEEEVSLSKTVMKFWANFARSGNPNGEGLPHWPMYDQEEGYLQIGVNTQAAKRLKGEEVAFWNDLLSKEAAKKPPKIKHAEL

[2] = target: T2, PMPMEase (Homo sapiens, UniProt P23141); assay: PMPMEase activity in lysates of FFA-treated SH-SY5Y cells; format: cell-based; conditions: DMSO-induced degenerated cells, non-specific cytotoxic agent
T2 sequence (P23141 18-567): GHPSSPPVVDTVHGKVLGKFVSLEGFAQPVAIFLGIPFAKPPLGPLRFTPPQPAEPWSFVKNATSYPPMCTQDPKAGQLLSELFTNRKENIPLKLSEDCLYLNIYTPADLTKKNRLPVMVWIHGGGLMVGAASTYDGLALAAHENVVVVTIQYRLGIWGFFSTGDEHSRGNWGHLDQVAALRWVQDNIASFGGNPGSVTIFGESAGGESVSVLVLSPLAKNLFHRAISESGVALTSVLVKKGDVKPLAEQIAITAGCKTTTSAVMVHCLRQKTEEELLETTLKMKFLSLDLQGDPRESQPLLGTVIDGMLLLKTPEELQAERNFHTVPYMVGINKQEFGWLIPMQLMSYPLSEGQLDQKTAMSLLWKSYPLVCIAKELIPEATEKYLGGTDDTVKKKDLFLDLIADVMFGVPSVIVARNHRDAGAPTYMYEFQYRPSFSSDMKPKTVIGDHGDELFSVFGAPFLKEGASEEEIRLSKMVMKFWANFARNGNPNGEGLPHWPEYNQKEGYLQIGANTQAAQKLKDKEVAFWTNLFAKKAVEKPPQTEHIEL
Summary of the method: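 SH-SY5Y cells were seeded in 24-well plates at 5 × 10^5 and exposed to fatty acids (0–200 μM) or DMSO for 24 h, then lysed in medium with Triton X-100. Lysate was incubated at 37 °C with RD-PNB in 100 mM Tris-HCl, pH 7.4. Reactions were stopped with methanol on ice and spun, and product was measured by RP-HPLC (UV 260 nm). Means ± S.E.M.; ANOVA with Dunnett's test.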

[3] = test system: Human neuroblastoma SH-SY5Y cells; assay: Cell viability, resazurin reduction; format: cell-based; conditions: for degeneration of the cells: 10 μM (printed for AA), 72 h, Figure 4C
[4] = purified PMPMEase 5 μg, RD-PNB 1 mM, 37°C, pH 7.4
[5] = purified PMPMEase 5 μg, RD-PNB 1 mM, 15 min pre-incubation, 37°C, pH 7.4

Row | IC50 [1] [µM] | Ki [1] [µM] | SMILES | further results
1 |  |  | CCCCC[C@H](O)/C=C/[C@@H]1[C@@H](CCCCCCC(=O)O)[C@H](O)C[C@H]1O [Prostaglandin F1β] | Ki [1, 4]: > 28 µM; IC50 [1, 5]: > 1000 µM
2 |  |  | C[S+](C)[O-] [DMSO, dimethylsulfoxide] | loss of PMPMEase enzyme activity in degenerated cells [2]: 49 ± 3%
3 | 580 |  | CCCCC[C@H](O)/C=C/C1=C(CCCCCCC(=O)O)C(=O)CC1 [Prostaglandin B1] | 
4 | 37 | 1 | CCCCCC/C=C\CCCCCCCC(=O)O [Palmitoleic acid] | 
5 | > 1000 |  | CCCCC[C@H](O)/C=C/[C@H]1[C@H](O)CC(=O)[C@@H]1C/C=C\CCCC(=O)O [Prostaglandin E2] | decrease in PMPMEase inhibitory potency relative to AA [1]: > 150 fold; degeneration of the cells [3]: 34 ± 4.0%
6 | 63 | 1.8 | CCCC/C=C\CCCCCCCC(=O)O [Myristoleic acid] | 
7 | 53 | 1.5 | CCCCCCCC/C=C\CCCCCCCC(=O)O [Oleic acid] | 
8 | 6.6 |  | CCCCC/C=C\C/C=C\C/C=C\C/C=C\CCCC(=O)O [Arachidonic acid] | degeneration of the cells [3]: 99 ± 0.1%
9 | > 1000 | > 28 | CCCCC[C@H](O)/C=C/[C@H]1C=CC(=O)[C@@H]1CCCCCCC(=O)O [Prostaglandin A1] | 
10 | 420 |  | CCCCC[C@H](O)/C=C/[C@H]1C=CC(=O)[C@@H]1C/C=C\CCCC(=O)O [Prostaglandin A2] | decrease in PMPMEase inhibitory potency relative to AA [1]: over 63 fold
11 | > 1000 | > 28 | CCCCCCCCCC(=O)O [Decanoic acid] | 
12 | > 1000 | > 28 | CCCCCCCC/C=C/CCCCCCCC(=O)O [Elaidic acid] | 
13 | 130 |  | CC/C=C\C/C=C\C/C=C\C/C=C\C/C=C\C/C=C\CCC(=O)O [Docosahexaenoic acid] | 
14 | > 1000 | > 28 | CCCCCCCCCCCCCCCCCCCC(=O)O [Arachidic acid] | effect on cell viability (in words) ([3]; 200 μM, 24 h exposure, listed as ARA): no effect on cell viability
15 | 100 | 2.8 | CCCCCCCCCCCCCC(=O)O [Myristic acid] | 
16 | > 1000 | > 28 | CCCCC[C@H](O)/C=C/[C@@H]1[C@@H](C/C=C\CCCC(=O)O)[C@@H](O)C[C@H]1O [Prostaglandin F2α] | degeneration of the cells [3]: 19 ± 5.6%
17 | > 1000 | > 28 | CCCCCCCCCCCCCCCC(=O)O [Palmitic acid] | 
18 | 64 | 1.8 | CCCCC/C=C\C/C=C\CCCCCCCC(=O)O [Linoleic acid] | 
19 | 12 |  | CC/C=C\C/C=C\C/C=C\C/C=C\C/C=C\CCCC(=O)O [Eicosapentaenoic acid] | 
20 | > 1000 | > 28 | CCCCCCCC(=O)O [Octanoic acid] | 
21 | > 1000 |  | CCCCC[C@H](O)/C=C/[C@H]1[C@H](O)CC(=O)[C@@H]1CCCCCCC(=O)O [Prostaglandin E1] | 
22 | > 1000 | > 28 | CCCCCCCCCCCCCCCCCC(=O)O [Stearic acid] | 
23 |  |  | CCCCCCCCCCCC(=O)O [Lauric acid] | Ki [1, 4]: 6.5 µM; IC50 [1, 5]: 230 µM
24 | > 1000 | > 28 | CCCCCCCC/C=C\CCCCCCCCCCCC(=O)O [Erucic acid] | 

Row | SMILES | IC50 [1] [µM] | Ki [1] [µM] | further results
25 | CC/C=C\C/C=C\C/C=C\CCCCCCCC(=O)O [Linolenic acid] | 22 |  | 
